Experimental findings from ChEMBL document CHEMBL1255191, “Design and synthesis of hydroxyethylamine (HEA) BACE-1 inhibitors: structure-activity relationship of the aryl region” (Bioorg Med Chem Lett, 2010) are described below.

Data set [1] addresses T1, Beta-secretase 1 (Homo sapiens, UniProt P56817). Put plainly: Inhibition of BACE1 in HEK293 cells. Format: cell-based.
The nature of data set [2]: Lipophilicity, log P of the compound. Format: physicochemical. The settings on record: octanol/water.
Data set [3] can be described thus: […] constant pKa of the compound. Format: physicochemical. A digest of the protocol:
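pKa measured by capillary electrophoresis.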

Data set [4] has as its target T1, Beta-secretase 1. Put plainly: Inhibition of BACE1. The method in brief: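 Recombinant BACE from E. coli; compounds serially diluted in DMSO, preincubated with enzyme 20 min at room temperature in 100 mM sodium acetate, 0.001% Tween-20, pH 4.5. Biotinylated Swedish-mutant APP peptide with C-terminal Oregon Green added; 3 h at 37 °C.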
Data set [5] addresses Cathepsin D (Homo sapiens, UniProt P07339). Put plainly: Inhibition of cathepsin D. Conditions: read-out: IC50. A digest of the protocol:
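Cathepsin-D at 0.6 nM final in 100 mM sodium acetate pH 4.5; compounds three-fold serially diluted in DMSO, then diluted 33× in buffer, preincubated with enzyme 30 min. Biotinylated peptide substrate with C-terminal Oregon Green started reaction, 110 min at 37 °C. Quenched with streptavidin in 200 mM sodium phosphate pH 7.5; fluorescence polarization read, cleavage lowering polarization.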

Data set [6] is described as follows: Apparent permeability across MDCK2 cells. Conditions: dog, MDCK; call rule not given here. Format: ADME, cell-based, Canis lupus familiaris, MDCK-II.

A value given as a limit tells only on which side of the number the result lay.

T1 sequence (P56817 whole entry): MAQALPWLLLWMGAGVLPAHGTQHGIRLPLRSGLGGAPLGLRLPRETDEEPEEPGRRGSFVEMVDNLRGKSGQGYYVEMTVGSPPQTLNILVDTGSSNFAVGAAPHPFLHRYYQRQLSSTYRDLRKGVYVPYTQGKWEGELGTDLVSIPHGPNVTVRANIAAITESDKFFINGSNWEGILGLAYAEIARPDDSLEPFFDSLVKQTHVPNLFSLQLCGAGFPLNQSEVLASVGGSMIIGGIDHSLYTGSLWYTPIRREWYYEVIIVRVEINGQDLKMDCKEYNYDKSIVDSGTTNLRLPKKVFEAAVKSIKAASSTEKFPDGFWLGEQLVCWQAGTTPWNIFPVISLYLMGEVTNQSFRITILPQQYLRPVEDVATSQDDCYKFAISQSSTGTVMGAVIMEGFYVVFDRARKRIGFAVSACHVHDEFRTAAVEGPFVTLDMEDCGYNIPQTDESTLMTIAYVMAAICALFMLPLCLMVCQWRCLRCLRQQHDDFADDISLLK
Sequence of Cathepsin D (P07339 65-162 limits assumed): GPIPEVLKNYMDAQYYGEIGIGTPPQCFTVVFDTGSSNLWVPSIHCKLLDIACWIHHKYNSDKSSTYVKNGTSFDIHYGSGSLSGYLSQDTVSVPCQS
Sequence of Cathepsin D (P07339 169-412 limits assumed): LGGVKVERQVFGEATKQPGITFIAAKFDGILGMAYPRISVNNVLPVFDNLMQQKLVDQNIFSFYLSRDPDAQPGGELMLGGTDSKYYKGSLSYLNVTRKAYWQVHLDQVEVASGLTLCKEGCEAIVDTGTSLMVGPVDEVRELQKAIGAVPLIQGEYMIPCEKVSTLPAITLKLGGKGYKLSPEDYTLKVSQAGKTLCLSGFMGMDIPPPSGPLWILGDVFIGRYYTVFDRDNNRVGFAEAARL

Compound `CC(=O)N[C@@H](Cc1cc(F)cc(F)c1)[C@H](O)CNC1(c2nc(CC(C)(C)C)cs2)CC1` gave an ED50 in data set [1] above 10 µM. The compound further displayed a logP in data set [2] of 4.3. In data set [3], the pKa entry is “Not Active”. The IC50 in data set [4] is 9.36 µM; in data set [5], 3.11 µM. In addition, in data set [6], the Papp came to 11.3 ×10⁻⁶ cm/s.

In general, logP refers to the decadic logarithm of the partition coefficient of the neutral form, usually between octanol and water. The low end stands for a more hydrophilic compound, the high end for a more lipophilic compound. By IC50 is commonly meant the point on the concentration scale where inhibition reaches its midpoint. As usually defined, the Papp is the rate of passage across a membrane or cell layer, normalised by area and donor concentration.
